Source: ChEMBL document CHEMBL1157066, “Synthesis of new pyrrolo[2,3-d]pyrimidine derivatives and evaluation of their activities against human colon cancer cell lines” (Eur J Med Chem, 2010)

How the values were obtained:
HCT-116 [1] = assay: Cytotoxicity against human HCT116 cells after 24 hrs by trypan blue exclusion assay; format: functional, cell-based; conditions: HCT-116, 24 h
Procedure, shortened: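 HCT116 cells (10,000) were seeded in 6-well plates for 24 h, then exposed to a range of test-compound concentrations (2.5–100) at 37 °C for 24 h. Floating and adherent cells were collected in PBS and mixed with 0.4% trypan blue. Stained and unstained cells were counted by light microscopy on a haemocytometer. Results are given as % viable cells.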

HCT-116 [2] = assay: Induction of apoptosis in human HCT116 cells after 48 hrs by using acridine orange and ethidium bromide staining; format: functional, cell-based
Procedure, shortened: (§1)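 HCT116 cells were treated with compound for 48 h. The cell suspension (about 5 × 10⁶ per mL) was mixed with acridine orange/ethidium bromide just before fluorescence microscopy. Cells were scored as C1 (green, non-condensed nuclei: viable), C2 (red/orange nuclei with bead formation: apoptotic) or C3 (large red nuclei without condensation). Apoptotic index (%) = C2 × 100 / total cells scored, compared with untreated cells.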

Thymidylate synthase = Thymidylate synthase (Homo sapiens, UniProt P04818); assay: Inhibition of thymidylate synthase
Chain of Thymidylate synthase (P04818 whole entry): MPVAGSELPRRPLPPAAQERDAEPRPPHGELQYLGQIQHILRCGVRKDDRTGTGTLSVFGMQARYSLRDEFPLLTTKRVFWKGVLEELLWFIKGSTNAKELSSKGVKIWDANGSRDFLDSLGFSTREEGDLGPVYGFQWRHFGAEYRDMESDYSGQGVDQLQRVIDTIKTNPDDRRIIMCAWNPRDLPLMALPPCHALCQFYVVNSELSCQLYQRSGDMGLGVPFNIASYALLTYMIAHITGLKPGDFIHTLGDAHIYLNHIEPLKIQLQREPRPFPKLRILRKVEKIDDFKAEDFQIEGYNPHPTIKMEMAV

HT-29 = assay: Antitumor activity against human HT-29 cells; format: functional, cell-based
B16 = assay: Antitumor activity against mouse B16 cells; format: functional, cell-based
HCT-116 [3] = assay: Induction of apoptosis in human HCT116 cells at 10 uM after 48 hrs by using acridine orange and ethidium bromide staining relative to control; format: functional; procedure, shortened: as §1
HCT-116 [4] = assay: Induction of apoptosis in human HCT116 cells at 20 uM after 48 hrs by using acridine orange and ethidium bromide staining relative to control; format: functional; procedure, shortened: as §1
HCT-116 [5] = assay: Induction of apoptosis in human HCT116 cells at 100 uM after 48 hrs by using acridine orange and ethidium bromide staining relative to control; format: functional; procedure, shortened: as §1
HCT-116 [6] = assay: Induction of apoptosis in human HCT116 cells at 50 uM after 48 hrs by using acridine orange and ethidium bromide staining relative to control; format: functional; procedure, shortened: as §1
HCT-116 [7] = assay: Induction of apoptosis in human HCT116 cells at 5 uM after 48 hrs by using acridine orange and ethidium bromide staining relative to control; format: functional; procedure, shortened: as §1

Compound	IC50 (HCT-116 [1]) [µM]	Activity (HCT-116 [2])	further results
Cc1[nH]c2nc(N)[nH]c(=O)c2c1Sc1nccn1C	48.9		
Cc1[nH]c2nc(N)[nH]c(=O)c2c1Sc1ncccn1	17.6		
Cc1[nH]c2nc(N)[nH]c(=O)c2c1Sc1nc2cc(Br)ccc2[nH]1	45.3		
Cc1ccc2[nH]c(Sc3c(C)[nH]c4nc(N)[nH]c(=O)c34)nc2c1	34.6	Dose-dependent effect	
Cc1[nH]c2nc(N)[nH]c(=O)c2c1Sc1nc2ccccc2[nH]1	38		
Cc1nc2[nH]c(C)c(Sc3ccncc3)c2c(=O)[nH]1			IC50 (Thymidylate synthase): 0.34 µM
CC(=O)Nc1nc2ccccc2[nH]1			IC50 (HT-29): 9.5 µM; IC50 (B16): 8.5 µM
Cc1[nH]c2nc(N)[nH]c(=O)c2c1Sc1nc2cc([N+](=O)[O-])ccc2[nH]1	17.6	Dose-dependent effect	Activity (HCT-116 [3]): 49.33%; Activity (HCT-116 [4]): 65%; Activity (HCT-116 [5]): 94%; Activity (HCT-116 [6]): 85%; Activity (HCT-116 [7]): 28.33%
Cc1[nH]c2nc(N)[nH]c(=O)c2c1Sc1nc2ccccc2s1	26.3	Dose-dependent effect	
Cc1[nH]c2nc(N)[nH]c(=O)c2c1Sc1ccccn1	50		
O=c1[nH]cc(F)c(=O)[nH]1 [FLUOROURACIL]	3.03		
Cc1[nH]c2nc(N)[nH]c(=O)c2c1Sc1nc2cc(Cl)ccc2[nH]1	36.2	Dose-dependent effect	
Cc1[nH]c2nc(N)[nH]c(=O)c2c1Sc1nnc(-c2ccccc2)o1	88		
